From ChEMBL document CHEMBL3585248, “Amorfrutins Are Natural PPARγ Agonists with Potent Anti-inflammatory Properties” (J Nat Prod, 2015)
Calls of active or inactive are those of the source. No cut-off for these calls is given here.

Legend:
HT-29 [1] = assay: Cytotoxicity against human HT-29 cells assessed as cell viability up to 5 uM after 54 hrs by CytoTox-Glo assay; type: cell-based; conditions: ht-29, 54 h
HT-29 [2] = assay: Cytotoxicity against human HT-29 cells assessed as reduction in cell viability after 54 hrs by CytoTox-Glo assay; conditions: HT-29, 54 h
HT-29 [3] = assay: Cytotoxicity against human HT-29 cells assessed as cell viability at 10 uM after 54 hrs by CytoTox-Glo assay; type: cell-based; conditions: ht-29, 54 h
[4] = target: T1, Peroxisome proliferator-activated receptor gamma (Homo sapiens) (UniProt P37231); assay: Agonist activity at PPARgamma in human HT29 cells assessed as reduction in TNFalpha-induced COX2 gene expression at 10 uM after 48 hrs by real-time qPCR analysis; type: cell-based; conditions: HT-29
T1 sequence (whole entry): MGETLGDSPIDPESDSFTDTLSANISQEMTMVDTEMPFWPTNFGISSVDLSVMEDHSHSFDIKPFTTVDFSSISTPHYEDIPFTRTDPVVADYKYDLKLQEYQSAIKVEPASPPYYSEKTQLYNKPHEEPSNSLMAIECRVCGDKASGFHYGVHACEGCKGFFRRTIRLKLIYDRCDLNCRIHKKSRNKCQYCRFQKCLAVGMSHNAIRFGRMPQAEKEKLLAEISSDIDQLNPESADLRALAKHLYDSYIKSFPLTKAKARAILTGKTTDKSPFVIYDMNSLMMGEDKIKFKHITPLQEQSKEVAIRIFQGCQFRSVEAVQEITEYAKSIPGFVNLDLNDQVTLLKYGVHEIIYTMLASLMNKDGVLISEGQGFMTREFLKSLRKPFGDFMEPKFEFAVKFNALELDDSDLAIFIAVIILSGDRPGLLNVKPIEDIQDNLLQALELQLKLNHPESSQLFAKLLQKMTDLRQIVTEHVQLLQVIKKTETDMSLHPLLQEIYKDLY
Procedure, shortened: (§1)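 HT-29 cells pretreated 48 h with 10 μM compound in 0.1% DMSO, then stimulated 6 h with 1 ng/mL TNF-α. Total RNA isolated with DNase digestion, reverse-transcribed, then SYBR Green qPCR run for 40 cycles. Expression normalized to GAPDH by 2−ΔΔCt and reported relative to DMSO-treated cells. Biological triplicates, mean ± SD; one-way ANOVA with Dunnett's test.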

[5] = target: T1, Peroxisome proliferator-activated receptor gamma (Homo sapiens); assay: Agonist activity at PPARgamma in human HT29 cells assessed as reduction in TNFalpha-induced GROalpha gene expression at 10 uM after 48 hrs by real-time qPCR analysis; type: cell-based; conditions: HT-29; procedure, shortened: as §1
[6] = target: T1, Peroxisome proliferator-activated receptor gamma (Homo sapiens); assay: Agonist activity at PPARgamma in human HT29 cells assessed as reduction in TNFalpha-induced IL8 gene expression at 10 uM after 48 hrs by real-time qPCR analysis; type: cell-based; conditions: HT-29; procedure, shortened: as §1
[7] = target: T1, Peroxisome proliferator-activated receptor gamma (Homo sapiens); assay: Agonist activity at PPARgamma in human HT29 cells assessed as reduction in TNFalpha-induced MIP3alpha gene expression at 10 uM after 48 hrs by real-time qPCR analysis; type: cell-based; conditions: HT-29; procedure, shortened: as §1
[8] = target: T1, Peroxisome proliferator-activated receptor gamma (Homo sapiens); assay: Agonist activity at PPARgamma in human HT29 cells assessed as reduction in TNFalpha-induced GROgamma gene expression at 10 uM after 48 hrs by real-time qPCR analysis; type: cell-based; conditions: HT-29; procedure, shortened: as §1
[9] = target: T1, Peroxisome proliferator-activated receptor gamma (Homo sapiens); assay: Agonist activity at PPARgamma in human HT29 cells assessed as reduction in TNFalpha-induced IL-1beta gene expression at 10 uM after 48 hrs by real-time qPCR analysis; type: cell-based; conditions: HT-29; procedure, shortened: as §1
[10] = target: T1, Peroxisome proliferator-activated receptor gamma (Homo sapiens); assay: Agonist activity at PPARgamma in human HT29 cells assessed as reduction in TNFalpha-induced IL8 gene expression in PPARgamma knockdown human HT29 cells at 10 uM after 48 hrs by real-time qPCR analysis; type: cell-based; conditions: HT-29
Procedure, shortened: (§2)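 PPARγ knocked down in HT-29 cells by transfection with 30 nM siRNA, with negative-control siRNA alongside. Cells then given 10 μM compound for 48 h and 1 ng/mL TNF-α for 6 h. Marker mRNA measured by SYBR Green qPCR, normalized to GAPDH by 2−ΔΔCt. Biological triplicates.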

[11] = target: T1, Peroxisome proliferator-activated receptor gamma (Homo sapiens); assay: Agonist activity at PPARgamma in human HT29 cells assessed as reduction in TNFalpha-induced GROalpha gene expression in PPARgamma knockdown human HT29 cells at 10 uM after 48 hrs by real-time qPCR analysis; type: cell-based; conditions: HT-29; procedure, shortened: as §2
[12] = target: T1, Peroxisome proliferator-activated receptor gamma (Homo sapiens); assay: Agonist activity at PPARgamma in human HT29 cells assessed as reduction in TNFalpha-induced COX2 gene expression in PPARgamma knockdown human HT29 cells at 10 uM after 48 hrs by real-time qPCR analysis; type: cell-based; conditions: HT-29; procedure, shortened: as §2
[13] = target: T1, Peroxisome proliferator-activated receptor gamma (Homo sapiens); assay: Agonist activity at PPARgamma in human HT29 cells assessed as reduction in TNFalpha-induced MIP3alpha gene expression in PPARgamma knockdown human HT29 cells at 10 uM after 48 hrs by real-time qPCR analysis; type: cell-based; conditions: HT-29; procedure, shortened: as §2
[14] = target: T1, Peroxisome proliferator-activated receptor gamma (Homo sapiens); assay: Agonist activity at PPARgamma in human HT29 cells assessed as reduction in TNFalpha-induced MIP3alpha gene expression in at 10 uM after 48 hrs by ELISA; type: cell-based; conditions: HT-29
Procedure, shortened: (§3)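 HT-29 cells in DMEM-F12 with 5% FBS, seeded a day ahead; 10 μM compound or 0.1% DMSO control for 48 h, then 1 ng/mL TNF-α for 6 h. Culture supernatants centrifuged at 4 °C, stored at −80 °C. Secreted MIP-3α/CCL20, IL-8 and GRO-α quantified by ELISA. Mean ± SD; compared with TNF-α alone.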

[15] = target: T1, Peroxisome proliferator-activated receptor gamma (Homo sapiens); assay: Agonist activity at PPARgamma in human HT29 cells assessed as reduction in TNFalpha-induced IL8 gene expression in at 10 uM after 48 hrs by ELISA; type: cell-based; conditions: HT-29; procedure, shortened: as §3
[16] = target: T1, Peroxisome proliferator-activated receptor gamma (Homo sapiens); assay: Agonist activity at PPARgamma in human HT29 cells assessed as reduction in TNFalpha-induced GRO-alpha gene expression in at 10 uM after 48 hrs by ELISA; type: cell-based; conditions: HT-29; procedure, shortened: as §3

inhibition [4]	inhibition [5]	inhibition [6]	inhibition [7]	inhibition [8]	inhibition [9]	inhibition [10]	inhibition [11]	inhibition [12]	inhibition [13]	Activity [14]	Activity [15]	Activity [16]	Compound	Activity (HT-29 [1])	IC50 (HT-29 [2]) [µM]	Activity (HT-29 [3])
–	–	–	–	–	–	–	–	–	–	–	–	–	COc1cc(CCc2ccccc2)c(C(=O)O)c(O)c1C/C=C(\C)CCC=C(C)C	Non-toxic	30.5	–
Active	Active	Active	Active	inactive	inactive	inactive	inactive	Active	Active	Active	Active	Active	COc1cc(CCc2ccccc2)c(C(=O)O)c(O)c1CC=C(C)C [AMORFRUTIN A]	–	50.8	Non-toxic
